Several values for one entry are separate records, joined by “and”; a condition that tells them apart may be missing. Identical values can stand only once.
Assays:
Type in all cases: toxicity, cell-based
HEK-293T [1] = assay: Incucyte cell viability with HEK293T; settings: human, 10 µM, compound concentration 10 uM; further: filed as whole numbers so only -1 and 0 and 1 occur
U2OS [2] = assay: Multiplex assay against U2OS; settings: human, 10 µM, compound concentration 10 uM
Procedure, shortened: (§1)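 Four dyes were applied at seeding to live cells: Hoechst33342, BioTracker Green Microtubule Cytoskeleton Dye, MitoTracker Red and Annexin V Alexa Fluor 680. Imaging after compound addition used a CQ1 microscope at 37°C and 5% CO2. CellPathfinder machine-learning gating then sorted cells into Hoechst high-intensity objects or normal cells, normal cells into healthy, pyknosed or fragmented nuclei, and pyknosed cells into mitotic or apoptotic, with tubulin, mitochondrial-mass and membrane-permeability phenotypes given as per cents of healthy-nucleus cells.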

HEK-293T [3] = assay: Multiplex assay against HEK293T; settings: human, 10 µM, compound concentration 10 uM; procedure, shortened: as §1;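 on Population Tubulin-Different-Phenotype (%): share of the cells with healthy nuclei that show this phenotype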
Fibroblast [4] = assay: Incucyte cell viability with human fibroblast; settings: 10 µM, compound concentration 10 uM; further: filed as whole numbers so only -1 and 0 and 1 occur
U2OS [5] = assay: Incucyte cell viability with U2OS; settings: human, 10 µM, compound concentration 10 uM; further: filed as whole numbers so only -1 and 0 and 1 occur
Fibroblast [6] = assay: Multiplex assay against human fibroblast; settings: 10 µM, compound concentration 10 uM; procedure, shortened: as §1
[7] = 6 h, replicate number 1, timepoint 6 hours
[8] = 12 h, replicate number 1, timepoint 12 hours
[9] = 18 h, replicate number 1, timepoint 18 hours
[10] = 24 h, replicate number 1, timepoint 24 hours

## C1=N/C2=N/c3ccc(OCCN4CCCC4)c(c3)COC/C=C\COCc3cccc(c3)C(=C1)N2
HEK-293T [1]; [7]
  Growth Rate: 0
HEK-293T [1]; [8]
  Growth Rate: 0
HEK-293T [1]; [9]
  Growth Rate: 0
HEK-293T [1]; [10]
  Growth Rate: 0
U2OS [2]; 12 h, replicate 1
  Population Apoptotic (%): 87% and 88% and 55%
  Population Fragmented Nuclei (%): 35% and 19% and 20%
  Population Hoechst High Intensity Objects (%): 6% and 13%
  Population Normal (%): 93% and 86%
  Population Pyknosed Nuclei (%): 44% and 67% and 25%
  Population Tubulin-Different-Phenotype (%): 94% and 60%
  Total Cell Count: 194 and 177 and 149
U2OS [2]; 12 h, replicate 2
  Population Apoptotic (%): 90% and 68%
  Population Fragmented Nuclei (%): 53% and 29%
  Population Hoechst High Intensity Objects (%): 16% and 10% and 7%
  Population Normal (%): 83% and 89% and 92%
  Population Pyknosed Nuclei (%): 27% and 53% and 22%
  Population Tubulin-Different-Phenotype (%): 55% and 100% and 43%
  Total Cell Count: 154 and 71 and 158
U2OS [2]; 24 h, replicate 1
  Population Apoptotic (%): 98% and 82%
  Population Fragmented Nuclei (%): 23% and 31% and 11%
  Population Hoechst High Intensity Objects (%): 14% and 15%
  Population Mitochondria Different-Phenotype (%): 100% and 88% and 63%
  Population Normal (%): 85% and 84%
  Population Pyknosed Nuclei (%): 75% and 54% and 32%
  Population Tubulin-Different-Phenotype (%): 100% and 88% and 69%
  Total Cell Count: 179 and 191 and 200
U2OS [2]; 24 h, replicate 2
  Population Apoptotic (%): 100% and 96% and 88%
  Population Membrane Permeable-Phenotype (%): 50% and 81% and 33%
  Population Mitochondria Different-Phenotype (%): 20% and 57%
  Population Mitotic Cells (%): 0% and 3% and 11%
  Population Normal (%): 83% and 67% and 90%
  Population Tubulin-Different-Phenotype (%): 40% and 61%
  Total Cell Count: 154 and 69 and 193
U2OS [2]; 48 h, replicate 1
  Population Apoptotic (%): 100%
  Population Fragmented Nuclei (%): 28%
  Population Healthy Nuclei (%): 1%
  Population Hoechst High Intensity Objects (%): 16%
  Population Membrane Permeable-Phenotype (%): 100%
  Population Mitochondria Different-Phenotype (%): 100%
  Population Mitotic Cells (%): 0%
  Population Normal (%): 83%
  Population Pyknosed Nuclei (%): 70%
  Population Tubulin-Different-Phenotype (%): 100%
  Total Cell Count: 162
U2OS [2]; 48 h, replicate 2
  Population Fragmented Nuclei (%): 19%
  Population Healthy Nuclei (%): 33%
  Population Hoechst High Intensity Objects (%): 37%
  Population Membrane Permeable-Phenotype (%): 92%
  Population Mitochondria Different-Phenotype (%): 92%
  Population Normal (%): 62%
  Population Pyknosed Nuclei (%): 47%
  Population Tubulin-Different-Phenotype (%): 92%
  Total Cell Count: 70
HEK-293T [3]; 12 h, replicate 1
  Population Fragmented Nuclei (%): 34% and 21% and 25%
  Population Hoechst High Intensity Objects (%): 26% and 14% and 21%
  Population Membrane Permeable-Phenotype (%): 14% and 13% and 0%
  Population Normal (%): 73% and 85% and 78%
  Population Pyknosed Nuclei (%): 52% and 47% and 73%
  Total Cell Count: 695 and 596 and 237
HEK-293T [3]; 12 h, replicate 2
  Population Membrane Permeable-Phenotype (%): 4% and 5%
  Population Mitochondria Different-Phenotype (%): 89% and 81% and 50%
  Population Normal (%): 77% and 79% and 94%
  Population Pyknosed Nuclei (%): 54% and 88% and 38%
  Population Tubulin-Different-Phenotype (%): 82% and 72% and 94%
HEK-293T [3]; 24 h, replicate 1
  Population Apoptotic (%): 87% and 58% and 29%
  Population Fragmented Nuclei (%): 30% and 38% and 21%
  Population Hoechst High Intensity Objects (%): 20% and 21% and 14%
  Population Membrane Permeable-Phenotype (%): 0% and 19% and 7%
  Population Normal (%): 79% and 78% and 85%
  Population Pyknosed Nuclei (%): 69% and 45% and 44%
  Total Cell Count: 253 and 698 and 607
HEK-293T [3]; 24 h, replicate 2
  Population Hoechst High Intensity Objects (%): 19% and 13% and 7%
  Population Mitochondria Different-Phenotype (%): 69% and 78% and 54%
  Population Normal (%): 80% and 86% and 92%
  Population Pyknosed Nuclei (%): 79% and 55% and 35%
  Population Tubulin-Different-Phenotype (%): 100% and 87% and 94%
HEK-293T [3]; 48 h, replicate 1
  Population Apoptotic (%): 87%
  Population Fragmented Nuclei (%): 37%
  Population Healthy Nuclei (%): 0%
  Population Hoechst High Intensity Objects (%): 26%
  Population Membrane Permeable-Phenotype (%): 0%
  Population Mitochondria Different-Phenotype (%): 0%
  Population Mitotic Cells (%): 12%
  Population Normal (%): 73%
  Population Pyknosed Nuclei (%): 62%
  Population Tubulin-Different-Phenotype (%): 0%
  Total Cell Count: 253
HEK-293T [3]; 48 h, replicate 2
  Population Fragmented Nuclei (%): 17%
  Population Healthy Nuclei (%): 18%
  Population Hoechst High Intensity Objects (%): 15%
  Population Membrane Permeable-Phenotype (%): 3%
  Population Mitochondria Different-Phenotype (%): 81%
  Population Normal (%): 84%
  Population Pyknosed Nuclei (%): 64%
  Population Tubulin-Different-Phenotype (%): 96%
  Total Cell Count: 212
Fibroblast [4]; [7]
  Growth Rate: 0
Fibroblast [4]; [8]
  Growth Rate: 0
Fibroblast [4]; [9]
  Growth Rate: 0
Fibroblast [4]; [10]
  Growth Rate: 0
U2OS [5]; 0 h, replicate number 1, timepoint 0 hours
  Growth Rate: 0
U2OS [5]; [7]
  Growth Rate: 0
U2OS [5]; [8]
  Growth Rate: 0
U2OS [5]; [9]
  Growth Rate: 0
U2OS [5]; [10]
  Growth Rate: 0
Fibroblast [6]; 12 h, replicate 1
  Population Apoptotic (%): 82% and 50% and 69%
  Population Fragmented Nuclei (%): 23% and 19% and 32%
  Population Hoechst High Intensity Objects (%): 13% and 8% and 12%
  Population Membrane Permeable-Phenotype (%): 0% and 2% and 3%
  Population Mitotic Cells (%): 17% and 49% and 30%
  Population Normal (%): 86% and 91% and 87%
Fibroblast [6]; 12 h, replicate 2
  Population Apoptotic (%): 68% and 44% and 90%
  Population Fragmented Nuclei (%): 66% and 46% and 29%
  Population Normal (%): 60% and 68% and 89%
  Population Pyknosed Nuclei (%): 24% and 18% and 53%
  Total Cell Count: 108 and 72 and 71
Fibroblast [6]; 24 h, replicate 1
  Population Apoptotic (%): 82% and 61% and 58%
  Population Fragmented Nuclei (%): 35% and 32% and 34%
  Population Hoechst High Intensity Objects (%): 15% and 6% and 13%
  Population Mitotic Cells (%): 17% and 38% and 41%
  Population Normal (%): 84% and 93% and 86%
  Population Tubulin-Different-Phenotype (%): 54% and 82%
Fibroblast [6]; 24 h, replicate 2
  Population Apoptotic (%): 92% and 57% and 96%
  Population Hoechst High Intensity Objects (%): 37% and 28% and 32%
  Population Normal (%): 62% and 71% and 67%
  Total Cell Count: 98 and 77 and 69
Fibroblast [6]; 48 h, replicate 1
  Population Apoptotic (%): 87%
  Population Fragmented Nuclei (%): 50%
  Population Healthy Nuclei (%): 24%
  Population Hoechst High Intensity Objects (%): 20%
  Population Membrane Permeable-Phenotype (%): 25%
  Population Mitochondria Different-Phenotype (%): 31%
  Population Mitotic Cells (%): 12%
  Population Normal (%): 79%
  Population Pyknosed Nuclei (%): 24%
  Population Tubulin-Different-Phenotype (%): 50%
  Total Cell Count: 82
Fibroblast [6]; 48 h, replicate 2
  Population Apoptotic (%): 94%
  Population Fragmented Nuclei (%): 68%
  Population Healthy Nuclei (%): 5%
  Population Hoechst High Intensity Objects (%): 14%
  Population Membrane Permeable-Phenotype (%): 0%
  Population Mitochondria Different-Phenotype (%): 100%
  Population Mitotic Cells (%): 5%
  Population Normal (%): 85%
  Population Pyknosed Nuclei (%): 25%
  Population Tubulin-Different-Phenotype (%): 75%
  Total Cell Count: 78
